In ChEMBL document CHEMBL1156396, “Antifungal alkyl amino alcohols from the tropical marine sponge Haliclona n. sp” (2001):
Active and inactive are the calls of the source. No cut-off for these calls is given here.

Tests used:
[1] = system: Escherichia coli; assay: Antibacterial activity against Escherichia coli at 0.12 mg after 24 hrs by paper disk assay; format: functional, organism-based
Outline: (§1)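 Paper disk diffusion: 6 mm diameter disks loaded with 0.12 mg test substance, placed on plates seeded with the test organism and incubated 24 h at 28 °C; activity scored as diameter of growth-inhibition zone (mm).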

[2] = system: Bacillus subtilis; assay: Antibacterial activity against Bacillus subtilis at 0.12 mg after 24 hrs by paper disk assay; format: functional; outline: as §1
[3] = system: Candida albicans; assay: Antifungal activity against Candida albicans at 0.12 mg after 24 hrs by paper disk assay; format: functional, organism-based; outline: as §1
[4] = system: Trichophyton mentagrophytes; assay: Antifungal activity against Trichophyton mentagrophytes at 0.12 mg after 24 hrs by paper disk assay; format: functional; settings: for zone of inhibition at 120 µg/disc: read-out: IZ; outline: as §1
[5] = system: Amorphotheca resinae; assay: Antifungal activity against Cladosporium resinae at 0.12 mg after 24 hrs by paper disk assay; format: functional; settings: for zone of inhibition at 120 µg/disc: read-out: IZ; outline: as §1

C=CCCCCCCCCC[C@@H](O)[C@H](C)NC(C)=O
inhibition zone (IZ) [1]: inactive | inhibition zone (IZ) [2]: inactive | inhibition zone (IZ) [3]: inactive | inhibition zone (IZ) [4]: inactive | inhibition zone (IZ) [5]: inactive

CCCCCCCC/C=C\C[C@@H](O)[C@H](C)N
inhibition zone (IZ) [1]: Active | inhibition zone (IZ) [2]: Active | inhibition zone (IZ) [3]: Active | inhibition zone (IZ) [4]: Active | inhibition zone (IZ) [5]: Active

C=CCCCCCCC[C@@H](O)[C@H](C)N [HALAMINOL B]
inhibition zone (IZ) [1]: Active | inhibition zone (IZ) [2]: Active | inhibition zone (IZ) [3]: Active | zone of inhibition at 120 µg/disc [4]: 10 mm | zone of inhibition at 120 µg/disc [5]: 10 mm

C=CCCCCCCCCC[C@@H](O)[C@H](C)N [HALAMINOL A]
inhibition zone (IZ) [1]: Active | inhibition zone (IZ) [2]: Active | inhibition zone (IZ) [3]: Active | zone of inhibition at 120 µg/disc [4]: 10 mm | zone of inhibition at 120 µg/disc [5]: 10 mm

C=CCCCCCCCCC[C@@H](OC(C)=O)[C@H](C)NC(C)=O [DIACETYL HALAMINOL A]
inhibition zone (IZ) [1]: inactive | zone of inhibition at 120 µg/disc ([2]; read-out: IZ): 7 mm | inhibition zone (IZ) [3]: inactive | inhibition zone (IZ) [4]: inactive | inhibition zone (IZ) [5]: inactive
